Source: PubChem BioAssay (Sanford-Burnham Center for Chemical Genomics)
hIAP act – human IAP activation; activation factor at 10 µM; P09923; 0.16% of 330,000 active; purified human IAP, CDP-Star luminescence, 30 min; stronger effect = higher value; 1 = vehicle-only enzyme, 0 = enzyme-free background; AID 2524;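 active = activation factor of the enzyme at least 2-fold when tested at 20 µM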
Target sequence (P09923 whole entry, looked up): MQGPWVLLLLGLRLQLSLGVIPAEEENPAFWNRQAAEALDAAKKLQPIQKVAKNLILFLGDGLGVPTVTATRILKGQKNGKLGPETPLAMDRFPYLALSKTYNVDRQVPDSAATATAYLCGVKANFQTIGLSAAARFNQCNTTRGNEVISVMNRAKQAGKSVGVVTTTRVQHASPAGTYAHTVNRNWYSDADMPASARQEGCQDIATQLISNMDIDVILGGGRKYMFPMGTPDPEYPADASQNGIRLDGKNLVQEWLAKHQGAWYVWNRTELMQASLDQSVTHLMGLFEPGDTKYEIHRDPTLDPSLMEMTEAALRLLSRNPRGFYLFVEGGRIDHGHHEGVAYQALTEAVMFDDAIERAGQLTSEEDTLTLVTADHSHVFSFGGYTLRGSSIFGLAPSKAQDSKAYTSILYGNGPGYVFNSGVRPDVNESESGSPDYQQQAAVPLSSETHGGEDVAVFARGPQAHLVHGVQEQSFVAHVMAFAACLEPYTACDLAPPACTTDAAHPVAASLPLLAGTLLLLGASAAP
mIAP block – mouse IAP inhibition; purified mouse IAP, CDP-Star luminescence, 30 min; inhibition, % at 10 µM; 0.2% of 330,000 active; AID 2806;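 active = inhibition of at least 40% at 10 µM in the primary screen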;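 note: plate controls were DMSO with enzyme for no effect and no enzyme wells for full effect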
bIAP activator – increases bovine intestinal alkaline phosphatase activity; 0.17% of 200,000 active; purified bovine IAP, CDP-star luminescence, 30 min; stronger effect = higher value; fold of DMSO-control signal, blank-subtracted; activation factor at 20 µM;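 active = activation factor of 2 or more at 20 µM, a signal rise over negative controls twice the positive control's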
hIAP block – human IAP inhibition; P09923; 0.12% of 330,000 active; inhibition, % at 10 µM; purified IAP, CDP-Star luminescence, 30 min;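 active = inhibition reaching a set limit with compound at 10 µM in the primary screen, cut at about 35% in these data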;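 note: plate controls were DMSO wells with enzyme for no effect and no-enzyme buffer wells for full effect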
bIAP inh – intestinal alkaline phosphatase (bovine) inhibition; purified bovine IAP, CDP-star luminescence, 30 min; inhibition, % at 20 µM; 190,000 tested, under 10 active; AID 1019;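 active = over 50% inhibition of intestinal alkaline phosphatase at 20 µM in the single-dose screen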
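Assay system: bovine IAP enzyme; medium: DEA buffer 100 mM, pH 9.8, with MgCl2 1.0 mM, ZnCl2 0.02 mM; doses: 20 µM single dose; incubation: enzyme reaction for 30 min at room temperature; detection: CDP-star luminescence signal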
mIAP activ – mouse IAP activation; muIAP, CDP-Star luminescence, 30 min; stronger effect = higher value; 1 = vehicle-only enzyme signal, 0 = enzyme-free wells; activation factor at 10 µM; 0.24% of 330,000 active;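 active = activation factor of at least 2 at 20 µM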
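System: Mouse IAP enzyme | Also added: CDP-Star substrate | Dosing: Compounds dispensed in DMSO | Schedule: 30 min enzyme-substrate-compound incubation at room temperature | Technique: Chemiluminescence readout | Control set: DMSO-only wells and no-enzyme negative control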
hIAP act conf – human IAP activation confirmation; 10% of 880 active; activation (%Activity, negative = activation), % at 8.3 µM; shares compounds with hIAP act; AID 434926; purified IAP, CDP-Star luminescence, 30 min; stronger effect = lower value;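 active = at least twofold enzyme activation in any of six single-dose repeats, which the averaged readout prints as negative percent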
mIAP inh conf – mouse IAP inhibition confirmation | shares compounds with mIAP block | purified mouse IAP, CDP-Star luminescence, 30 min | inhibition, % at 10 µM | 4.7% of 11,000 active;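 active = inhibition of at least 40% at 10 µM in either of the two replicates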;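 note: plate controls were DMSO wells with enzyme for no effect and buffer wells lacking enzyme for full effect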
Starred values were filed as active, the others as inactive; i = inactive; nt = no result shown. The list is not random: actives were taken first. Their share in the collection is about 0.72%.

SMILES | hIAP act | mIAP block | bIAP activator | hIAP block | bIAP inh | mIAP activ | hIAP act conf | mIAP inh conf
CNc1nc2c(c(=O)[nH]c(=O)n2C)n1CCCc1ccccc1 | 1.1 | 4 | nt | -6 | nt | 0.96 | nt | nt
COc1cc(/C=C/C(O)=C/C(=O)/C=C/c2ccc(O)cc2)ccc1O | 0.65 | 53* | nt | 35* | nt | 0.47 | 11 | 48*
CN=c1scc(-c2ccco2)n1/N=C/c1ccc(O)c(O)c1 | 0.65 | 55* | 0.9 | 35* | 9 | 0.45 | -22 | 63*
O=C(Nc1ccc(Cl)cc1)C1CC(=O)n2c(nc3ccccc32)N1 (stereo not drawn) | 2* | -169 | 1 | -104 | 2 | 2.7* | -7 | -106
O=C(Nc1ccc(S(=O)(=O)N2CCCCC2)cc1)c1ccccc1Cl | 0.86 | -1 | 0.8 | 14 | 19 | 1 | nt | nt
CC1(C(=O)N2CCC(CC3CC(c4cccc(Br)c4)=NO3)(C(=O)NCC3CCCCC3)CC2)CC1 (stereo not drawn) | 0.97 | -17 | nt | 2 | nt | 1.2 | nt | nt
COc1ccccc1OCC(=O)NNC(=O)CCCC(=O)NNC(=O)COc1ccccc1OC | 0.77 | 15 | nt | 24 | nt | 0.85 | nt | nt
O=C(NN1C(=O)/C(=C/c2ccc(O)c(O)c2)SC1=S)c1ccccc1 | 0.31 | 44* | nt | 69* | nt | 0.56 | 2 | 78*
NCCNC[C@@H]1COC2(CCCCCCCCCCC2)O1 | 1.1 | 9 | nt | -8 | nt | 0.91 | nt | nt
Cc1cccc(NC(=O)NCC2CCN(c3ccc(S(=O)(=O)N4CCOCC4)cc3)CC2)c1 | 2.1* | -251 | nt | -108 | nt | 3.5* | -20 | -156
N#C/C(=C\c1ccc(O)c(O)c1)C(=O)c1ccc(O)c(O)c1 | 0.63 | 87* | nt | 37* | nt | 0.13 | 74 | 86*
CC(=O)Nc1cccc(NC(=O)C(=O)NCC(c2ccco2)N2CCc3ccccc3C2)c1 (stereo not drawn) | 0.8 | 11 | nt | 20 | nt | 0.89 | nt | nt
CC(=O)OC[C@]12CC[C@H]3[C@@](C)(CC[C@H]4C(C)(C)CCC[C@]34C)[C@@H]1C[C@H](C1=CC(=O)O[C@@H]1OC(C)=O)O2 | 1.1 | 16 | nt | -10 | nt | 0.84 | nt | nt
Cc1ccc(Cl)c(OCC(=O)Nc2ccc3c(c2)OCCO3)c1 | 0.94 | 4 | 0.9 | 6 | 10 | 0.96 | nt | nt
CCn1nc(C)c(CN2CCC(C(=O)Nc3cccc(-c4cccc(F)c4)c3)CC2)c1C | 6.1* | -387 | nt | i | nt | 4.9* | 51 | -208
Cc1ccc(CNC(=S)NC2CCC(C(C)(C)C)CC2)cc1 (stereo not drawn) | 2.1* | -355 | nt | -107 | nt | 4.5* | -26 | -100
Cc1ccc(C)c(CN2CCC(n3nccc3NC(=O)CCCc3ccccc3)CC2)c1 | 2.6* | -138 | nt | -164 | nt | 2.4* | -61 | -131
CCOc1cccc(CN2CCC(n3nccc3NC(=O)CCCc3ccccc3)CC2)c1 | 3.5* | -138 | nt | -246 | nt | 2.4* | -10 | -130
O=C(CCCc1ccccc1)Nc1ccnn1C1CCN(Cc2ccc(Cl)cc2)CC1 | 2.9* | -150 | nt | -195 | nt | 2.5* | -2 | -118
COc1cc(NC(=O)NCC2CCN(Cc3ccccc3C)CC2)cc(OC)c1OC | 2.4* | -253 | nt | -141 | nt | 3.5* | 30 | -190
O=C(Nc1ccc(F)cc1)NC1(C(=O)NCc2ccco2)CCCCC1 | 1.1 | -19 | 0.9 | -14 | 7 | 1.2 | nt | nt
CC(C)n1cc(CN2CCC(C(=O)Nc3cccc(-c4cccc(Cl)c4)c3)CC2)cn1 | 8.8* | -495 | nt | i | nt | 6* | -97* | -297
CC(C)Cc1ccc(CN2CCC(n3nccc3NC(=O)C3CCCC3)CC2)cc1 | 3.3* | -143 | nt | -232 | nt | 2.4* | 5 | -98
CC(=O)c1cccc(NS(=O)(=O)c2ccc(C(=O)Nc3ccccc3)cc2)c1 | 0.7 | -10 | nt | 30 | nt | 1.1 | nt | nt
Cc1ccc(S(=O)(=O)/N=C2/NC(=O)/C(=C/c3ccc(Br)o3)S2)cc1 | 0.78 | 31 | 1 | 22 | -4 | 0.69 | nt | nt
CN(C(=O)c1ccccc1)C1c2c(ccc3ccccc23)OCC1CO (stereo not drawn) | 0.93 | 1 | nt | 7 | nt | 0.99 | nt | nt
